Among the data in ChEMBL document CHEMBL4190374, “Structure-Function Evaluation of Imidazopyridine Derivatives Selective for δ-Subunit-Containing γ-Aminobutyric Acid Type A (GABAA) Receptors” (J Med Chem, 2018) are IC50, Imax and inhibition values, retold here.

The target in assay [1] is T1, Gamma-aminobutyric acid receptor subunit alpha-6/beta-3 (Rattus norvegicus, UniProt P30191+P63079). Kind of assay: Displacement of [3H]EBOB from rat GABA-A receptor alpha6beta3 expressed in HEK293 cell membranes after 90 mins by liquid scintillation counting analysis. In outline: (§1)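 Crude membranes from HEK 293 cells transiently Ca-phosphate-transfected with rat subunit cDNAs, harvested at 48 h. Membranes (150-200 µg protein) incubated with 3 nM [3H]EBOB in 50 mM Tris/citrate pH 7.3 plus 0.2 M NaCl. Compound up to 10 µM, final DMSO 0.1%, no GABA, 90 min at 21 °C. Bound radioligand collected by GF/C filtration and counted by scintillation.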
Background: Displacement assays read how much labelled ligand stays bound in the presence of the test substance.

The target of assay [2] is T2, Gamma-aminobutyric acid receptor subunit alpha-6/beta-3/gamma-2 (Rattus norvegicus, UniProt P18508+P30191+P63079). Kind of assay: Displacement of [3H]EBOB from rat GABA-A receptor alpha6beta3gamma2 expressed in HEK293 cell membranes after 90 mins by liquid scintillation counting analysis. In outline: as §1
Assay [3] deals with T3, Gamma-aminobutyric acid receptor subunit alpha-6/beta-3/delta (Rattus norvegicus, UniProt P18506+P30191+P63079). Kind of assay: Displacement of [3H]EBOB from rat GABA-A receptor alpha6beta3delta expressed in HEK293 cell membranes after 90 mins by liquid scintillation counting analysis. The essentials: as §1
The target in assay [4] is T4, Gamma-aminobutyric acid receptor subunit alpha-6/beta-3 (Rattus norvegicus) (UniProt P30191+P63079). Kind of assay: Displacement of [3H]EBOB from rat GABA-A receptor alpha6beta3 expressed in HEK293 cell membranes up to 20 uM after 90 mins by liquid scintillation counting analysis relative to control.
Assay [5] concerns the target T5, Gamma-aminobutyric acid receptor subunit alpha-6/beta-3/gamma-2 (Rattus norvegicus) (UniProt P18508+P30191+P63079). In words: Displacement of [3H]EBOB from rat GABA-A receptor alpha6beta3gamma2 expressed in HEK293 cell membranes up to 20 uM after 90 mins by liquid scintillation counting analysis relative to control.
Assay [6] addresses T6, Gamma-aminobutyric acid receptor subunit alpha-6/beta-3/delta (Rattus norvegicus) (UniProt P18506+P30191+P63079). In words: Displacement of [3H]EBOB from rat GABA-A receptor alpha6beta3delta expressed in HEK293 cell membranes up to 20 uM after 90 mins by liquid scintillation counting analysis relative to control.
In assay [7] the target is Gamma-aminobutyric acid receptor subunit alpha-6/beta-2/delta (Rattus norvegicus, UniProt P18506+P30191+P63138). In words: Displacement of [3H]EBOB from rat GABA-A receptor alpha6beta2delta expressed in HEK293 cell membranes after 90 mins by liquid scintillation counting analysis. In outline: as §1
The target of assay [8] is T5, Gamma-aminobutyric acid receptor subunit alpha-6/beta-3/gamma-2 (Rattus norvegicus). Kind of assay: Displacement of [3H]EBOB from rat GABA-A receptor alpha6beta3gamma2 expressed in HEK293 cell membranes up to 10 uM after 90 mins by liquid scintillation counting analysis relative to control. In outline:
as §1

The target of assay [9] is Gamma-aminobutyric acid receptor subunit alpha-6/beta-2/delta (Rattus norvegicus) (UniProt P18506+P30191+P63138). In words: Displacement of [3H]EBOB from rat GABA-A receptor alpha6beta2delta expressed in HEK293 cell membranes up to 10 uM after 90 mins by liquid scintillation counting analysis relative to control. In outline: as §1
Assay [10] has as its target Gamma-aminobutyric acid receptor subunit alpha-1/beta-3/gamma-2 (Rattus norvegicus) (UniProt P18508+P62813+P63079). Kind of assay: Displacement of [3H]EBOB from rat GABA-A receptor alpha1beta3gamma2 expressed in HEK293 cell membranes at 20 uM after 90 mins by liquid scintillation counting analysis relative to control.
Assay [11] deals with Gamma-aminobutyric acid receptor subunit alpha-1/beta-3/delta (Rattus norvegicus) (UniProt P18506+P62813+P63079). Kind of assay: Displacement of [3H]EBOB from rat GABA-A receptor alpha1beta3delta expressed in HEK293 cell membranes at 20 uM after 90 mins by liquid scintillation counting analysis relative to control.
Assay [12] has as its target Gamma-aminobutyric acid receptor subunit alpha-4/beta-3 (Rattus norvegicus) (UniProt P28471+P63079). Kind of assay: Displacement of [3H]EBOB from rat GABA-A receptor alpha4beta3 expressed in HEK293 cell membranes at 20 uM after 90 mins by liquid scintillation counting analysis relative to control.
For assay [13], the target named is Gamma-aminobutyric acid receptor subunit alpha-4/beta-3/gamma-2 (Rattus norvegicus) (UniProt P18508+P28471+P63079). In words: Displacement of [3H]EBOB from rat GABA-A receptor alpha4beta3gamma2 expressed in HEK293 cell membranes at 20 uM after 90 mins by liquid scintillation counting analysis relative to control.
Assay [14] has as its target Gamma-aminobutyric acid receptor subunit alpha-4/beta-3/delta (Rattus norvegicus) (UniProt P18506+P28471+P63079). In words: Displacement of [3H]EBOB from rat GABA-A receptor alpha4beta3delta expressed in HEK293 cell membranes at 20 uM after 90 mins by liquid scintillation counting analysis relative to control.
For assay [15], the target named is T4, Gamma-aminobutyric acid receptor subunit alpha-6/beta-3 (Rattus norvegicus). Kind of assay: Displacement of [3H]EBOB from rat GABA-A receptor alpha6beta3 expressed in HEK293 cell membranes at 20 uM after 90 mins by liquid scintillation counting analysis relative to control.
Assay [16] has the same target. Kind of assay: (§2) Displacement of [3H]EBOB from rat GABA-A receptor alpha6beta3 expressed in HEK293 cell membranes after 90 mins in presence of GABA by liquid scintillation counting analysis.
Assay [17] deals with T1, Gamma-aminobutyric acid receptor subunit alpha-6/beta-3. The description is as §2.
Assay [18] concerns the target T5, Gamma-aminobutyric acid receptor subunit alpha-6/beta-3/gamma-2 (Rattus norvegicus). Kind of assay: (§3) Displacement of [3H]EBOB from rat GABA-A receptor alpha6beta3gamma2 expressed in HEK293 cell membranes after 90 mins in presence of GABA by liquid scintillation counting analysis.
Assay [19] concerns the target T2, Gamma-aminobutyric acid receptor subunit alpha-6/beta-3/gamma-2. Described as §3.
Assay [20] addresses T6, Gamma-aminobutyric acid receptor subunit alpha-6/beta-3/delta (Rattus norvegicus). Kind of assay: (§4) Displacement of [3H]EBOB from rat GABA-A receptor alpha6beta3delta expressed in HEK293 cell membranes after 90 mins in presence of GABA by liquid scintillation counting analysis.
Assay [21] concerns the target T3, Gamma-aminobutyric acid receptor subunit alpha-6/beta-3/delta. Described as §4.
The target of assay [22] is GABA A receptor alpha-6/beta-2/gamma-2 (Rattus norvegicus) (UniProt P18508+P30191+P63138). Kind of assay: Displacement of [3H]EBOB from rat GABA-A receptor alpha6beta2gamma2 expressed in HEK293 cell membranes at 10 uM after 90 mins by liquid scintillation counting analysis relative to control. In outline: as §1
Assay [23] deals with Gamma-aminobutyric acid receptor subunit alpha-6/beta-2 (Rattus norvegicus) (UniProt P30191+P63138). Kind of assay: Displacement of [3H]EBOB from rat GABA-A receptor alpha6beta2 expressed in HEK293 cell membranes at 10 uM after 90 mins by liquid scintillation counting analysis relative to control. The essentials:
as §1

Calls of active or inactive are those of the source. The calls are words filed in the database; no cut-off is given here.

T3 sequence (P18506 whole entry): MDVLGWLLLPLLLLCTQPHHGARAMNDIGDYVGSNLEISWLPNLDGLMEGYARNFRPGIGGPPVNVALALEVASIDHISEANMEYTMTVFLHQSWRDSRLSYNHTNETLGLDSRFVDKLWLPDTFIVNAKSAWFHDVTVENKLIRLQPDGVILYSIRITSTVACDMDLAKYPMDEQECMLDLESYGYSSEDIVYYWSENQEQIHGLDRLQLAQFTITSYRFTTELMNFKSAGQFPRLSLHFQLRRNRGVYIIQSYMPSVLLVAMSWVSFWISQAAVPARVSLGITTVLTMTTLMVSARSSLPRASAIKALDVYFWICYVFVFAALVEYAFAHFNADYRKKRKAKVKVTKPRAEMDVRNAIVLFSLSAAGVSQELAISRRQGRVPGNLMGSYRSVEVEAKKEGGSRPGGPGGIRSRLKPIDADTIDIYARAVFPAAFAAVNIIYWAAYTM
T3 sequence (P30191 whole entry): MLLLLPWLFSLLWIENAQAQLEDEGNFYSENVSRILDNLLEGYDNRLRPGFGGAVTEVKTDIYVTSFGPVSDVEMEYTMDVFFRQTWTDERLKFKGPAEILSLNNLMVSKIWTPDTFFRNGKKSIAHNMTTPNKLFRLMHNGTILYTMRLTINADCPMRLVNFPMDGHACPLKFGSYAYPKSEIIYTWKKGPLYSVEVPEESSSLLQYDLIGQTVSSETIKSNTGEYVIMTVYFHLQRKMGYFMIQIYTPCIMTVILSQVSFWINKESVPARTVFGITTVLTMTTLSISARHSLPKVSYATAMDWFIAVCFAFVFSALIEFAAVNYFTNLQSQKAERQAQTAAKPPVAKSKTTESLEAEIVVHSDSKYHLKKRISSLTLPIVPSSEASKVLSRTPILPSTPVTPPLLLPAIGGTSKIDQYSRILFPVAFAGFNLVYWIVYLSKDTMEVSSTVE
T3 sequence (P63079 whole entry): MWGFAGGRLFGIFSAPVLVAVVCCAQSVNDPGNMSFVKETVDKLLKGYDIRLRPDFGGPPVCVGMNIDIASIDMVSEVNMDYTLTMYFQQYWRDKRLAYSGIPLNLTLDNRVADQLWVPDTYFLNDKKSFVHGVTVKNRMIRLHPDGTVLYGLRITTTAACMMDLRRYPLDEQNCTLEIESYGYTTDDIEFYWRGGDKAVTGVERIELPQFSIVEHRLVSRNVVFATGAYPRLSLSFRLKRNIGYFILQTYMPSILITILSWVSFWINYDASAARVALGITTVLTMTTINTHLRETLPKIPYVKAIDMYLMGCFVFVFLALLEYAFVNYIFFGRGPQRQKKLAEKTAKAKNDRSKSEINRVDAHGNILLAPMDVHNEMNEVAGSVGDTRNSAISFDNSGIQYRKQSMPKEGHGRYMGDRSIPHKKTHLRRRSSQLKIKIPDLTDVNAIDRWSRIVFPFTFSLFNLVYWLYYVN
T2 sequence (P18508 whole entry): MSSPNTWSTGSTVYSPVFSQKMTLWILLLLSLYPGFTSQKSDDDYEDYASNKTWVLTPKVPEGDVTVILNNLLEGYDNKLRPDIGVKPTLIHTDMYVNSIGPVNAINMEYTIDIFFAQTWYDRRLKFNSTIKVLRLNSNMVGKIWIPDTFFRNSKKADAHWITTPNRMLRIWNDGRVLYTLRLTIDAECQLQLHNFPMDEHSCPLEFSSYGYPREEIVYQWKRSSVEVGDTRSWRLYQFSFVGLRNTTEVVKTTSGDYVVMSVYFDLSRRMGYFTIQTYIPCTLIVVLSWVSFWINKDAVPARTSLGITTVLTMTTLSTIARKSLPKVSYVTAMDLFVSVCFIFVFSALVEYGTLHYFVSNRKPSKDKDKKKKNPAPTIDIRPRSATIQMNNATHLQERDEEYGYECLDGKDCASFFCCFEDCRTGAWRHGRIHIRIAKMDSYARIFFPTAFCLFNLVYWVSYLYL
T2 sequence (P30191 whole entry): as the sequence (P30191 whole entry) above
T2 sequence (P63079 whole entry): as the sequence (P63079 whole entry) above
T1 sequence (P30191 whole entry): as the sequence (P30191 whole entry) above
T1 sequence (P63079 whole entry): as the sequence (P63079 whole entry) above
Gamma-aminobutyric acid receptor subunit alpha-6/beta-2/delta, sequence (P18506 whole entry): as the sequence (P18506 whole entry) above
Gamma-aminobutyric acid receptor subunit alpha-6/beta-2/delta, sequence (P30191 whole entry): as the sequence (P30191 whole entry) above
Gamma-aminobutyric acid receptor subunit alpha-6/beta-2/delta, sequence (P63138 whole entry): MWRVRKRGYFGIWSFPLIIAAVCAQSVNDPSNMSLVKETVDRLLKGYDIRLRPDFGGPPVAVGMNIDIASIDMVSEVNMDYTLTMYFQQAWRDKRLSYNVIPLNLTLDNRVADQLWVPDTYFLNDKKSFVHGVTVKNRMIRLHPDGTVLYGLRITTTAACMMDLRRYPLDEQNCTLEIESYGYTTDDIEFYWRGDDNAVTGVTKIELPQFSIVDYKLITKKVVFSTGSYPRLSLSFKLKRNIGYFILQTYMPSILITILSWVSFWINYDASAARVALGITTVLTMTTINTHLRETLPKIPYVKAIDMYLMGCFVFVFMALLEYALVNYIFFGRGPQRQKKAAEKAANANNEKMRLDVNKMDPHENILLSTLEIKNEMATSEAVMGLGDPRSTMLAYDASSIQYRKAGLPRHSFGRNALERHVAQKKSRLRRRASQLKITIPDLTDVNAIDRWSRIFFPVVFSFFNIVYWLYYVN

For orientation: IC50 means the concentration that inhibits the measured activity by half. With `O=C(Nc1c(-c2cccs2)nc2ccc(Br)cn12)C1CCCCC1`, the IC50 is 16 µM in [1], 25 µM in assay [2] and 10.1 µM in [3]. Further, the values for the Imax in assay [4], in [5] and in assay [6] were 21%, greater than 89% and 85%, respectively.
On to `CCCCOc1ccc(C(=O)Nc2c(-c3cccs3)nc3ccc(Br)cn23)cc1`, for which the IC50 came out at 2.18 µM in assay [3]; 2.43 µM in [7]; 4.07 µM in assay [17]; 4.34 µM in assay [19]; 0.87 µM in [21]. Besides, the Imax in assay [8] worked out at 10%; in [9] it was 54%; in [16], 26%; in assay [18] it was 40%; in assay [20] it was 51%; in [22] it was 13%. Moreover, the inhibition entry in [10], in [11], in assay [12], in assay [13], in assay [14] and in assay [15] was “inactive” throughout. The inhibition entry in [23] is “inactive”.
